Several values for one entry are separate records, joined by “and”; a condition that tells them apart may be missing. Identical values can stand only once.
Test system: U2OS
Test: Multiplex assay against U2OS
Assay type: toxicity, cell-based
Conditions: human, 10 µM, compound concentration 10 uM
How it was run: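 Imaging took place on a CQ1 microscope at 37°C and 5% CO2 once compound had been added to live cells stained at seeding with Hoechst33342, BioTracker Green Microtubule Cytoskeleton Dye, MitoTracker Red and Annexin V Alexa Fluor 680. CellPathfinder machine-learning gating classed cells as Hoechst high-intensity objects or normal cells, classed normal cells as having healthy, pyknosed or fragmented nuclei, and classed pyknosed cells as mitotic or apoptotic. Tubulin, mitochondrial-mass and membrane-permeability phenotypes are per cents of the healthy-nucleus cells.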

CN(c1ccccc1CNc1nc(Nc2ccc3c(c2)CC(=O)N3)ncc1C(F)(F)F)S(C)(=O)=O
Population Apoptotic (%) (12 h, replicate 1): 40% and 75% | Population Healthy Nuclei (%) (12 h, replicate 1): 44% and 89% | Population Hoechst High Intensity Objects (%) (12 h, replicate 1): 7% and 4% | Population Mitochondria Different-Phenotype (%) (12 h, replicate 1): 30% and 26% | Population Mitotic Cells (%) (12 h, replicate 1): 59% and 25% | Population Normal (%) (12 h, replicate 1): 92% and 95% | Population Tubulin-Different-Phenotype (%) (12 h, replicate 1): 72% and 24% | Total Cell Count (12 h, replicate 1): 122 and 100 | Population Apoptotic (%) (12 h, replicate 2): 91% and 33% | Population Fragmented Nuclei (%) (12 h, replicate 2): 23% and 11% | Population Healthy Nuclei (%) (12 h, replicate 2): 59% and 85% | Population Hoechst High Intensity Objects (%) (12 h, replicate 2): 17% and 6% | Population Membrane Permeable-Phenotype (%) (12 h, replicate 2): 27% and 12% | Population Mitochondria Different-Phenotype (%) (12 h, replicate 2): 37% and 32% | Population Normal (%) (12 h, replicate 2): 82% and 93% | Population Tubulin-Different-Phenotype (%) (12 h, replicate 2): 55% and 32% | Total Cell Count (12 h, replicate 2): 116 and 91 | Population Fragmented Nuclei (%) (24 h, replicate 1): 16% | Population Healthy Nuclei (%) (24 h, replicate 1): 56% and 83% | Population Mitochondria Different-Phenotype (%) (24 h, replicate 1): 57% and 45% | Population Normal (%) (24 h, replicate 1): 81% and 96% | Population Tubulin-Different-Phenotype (%) (24 h, replicate 1): 72% and 37% | Total Cell Count (24 h, replicate 1): 125 and 100 | Population Apoptotic (%) (24 h, replicate 2): 59% and 30% | Population Fragmented Nuclei (%) (24 h, replicate 2): 13% and 10% | Population Healthy Nuclei (%) (24 h, replicate 2): 53% and 78% | Population Hoechst High Intensity Objects (%) (24 h, replicate 2): 19% and 8% | Population Mitochondria Different-Phenotype (%) (24 h, replicate 2): 51% and 52% | Population Mitotic Cells (%) (24 h, replicate 2): 40% and 69% | Population Normal (%) (24 h, replicate 2): 80% and 91% | Population Tubulin-Different-Phenotype (%) (24 h, replicate 2): 48% and 38% | Total Cell Count (24 h, replicate 2): 130 and 91

From ChEMBL document CHEMBL4689842, “EUbOPEN Chemogenomics Library wave 1” (2021)
